# Legend:
# [1] = Cytotoxicity against human HepG2 cells assessed as decrease in cell viability after 48 hrs by SRB assay; format: functional, cell-based
# In short: (§1)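 SRB assay. Cells seeded at 10⁴ per well and allowed to attach for 24 h. Exposed to 0, 5, 12.5, 25 and 50 µg/mL, triplicate wells per dose, for 48 h at 37 °C in 5% CO₂. Cells fixed and SRB-stained; excess dye removed with acetic acid, bound dye recovered in Tris-EDTA and read on an ELISA reader. IC50 read from the surviving-fraction curve.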
# Candida albicans [2] = test: Antifungal activity against Candida albicans IMRU 3669 at 5 mg after 24 hrs by agar well diffusion assay; format: functional; conditions: IMRU 3669, 24 h, read-out: DIZ
# In short: (§2)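 Agar well diffusion. 100 µL inoculum (1×10⁸ CFU/mL bacteria, 1×10⁶ CFU/mL yeast) spread on nutrient agar (bacteria) or Sabouraud dextrose agar (fungi). 10 mm wells loaded with 100 µL of 5 mg/mL compound in DMSO. DMSO as negative control. Erythromycin (bacteria) or […] (fungi) at 5 mg/ml as standards. Plates incubated 24 h at 37 °C. Inhibition zone diameter (mm) measured, mean of triplicate.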
# [3] = Cytotoxicity against human PC3 cells assessed as decrease in cell viability after 48 hrs by SRB assay; format: functional, cell-based; conditions: pc-3; in short: as §1
# Micrococcus luteus [4] = test: Antibacterial activity against Micrococcus luteus ATCC 10240 at 5 mg after 24 hrs by agar well diffusion assay; format: functional; conditions: ATCC 10240, 24 h, read-out: DIZ; in short: as §2
# Pseudomonas aeruginosa [5] = test: Antibacterial activity against Pseudomonas aeruginosa ATCC 25619 at 5 mg after 24 hrs by agar well diffusion assay; format: functional; conditions: ATCC 25619, 24 h, read-out: DIZ; in short: as §2
# Micrococcus luteus [6] = test: Antibacterial activity against Sarcina lutea after 24 hrs by two-fold serial dilution method; format: functional
# In short: (§3)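 Two-fold serial dilutions of DMSO stock in adjusted Mueller-Hinton broth, final 100 to 0.78 µg/ml. Bacteria pre-grown in nutrient broth, fungi in malt extract broth (48 h). Each 5 ml tube given 0.1 ml inoculum (1×10⁸ CFU/ml bacteria, 1×10⁶ CFU/ml fungi), incubated 37 °C 24 h. MIC taken as lowest concentration with no growth; triplicate, averaged.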
# Bacillus pumilus [7] = test: Antibacterial activity against Bacillus pumilus at 5 mg after 24 hrs by agar well diffusion assay; format: functional; conditions: read-out: DIZ; in short: as §2
# Human alphaherpesvirus 1 = test: Antiviral activity against HSV1 infected in African green monkey Vero cells by plaque formation assay; format: functional; design: concentration or dose not given beside the values
# Coxsackievirus B4 = test: Antiviral activity against human Coxsackie virus B4 infected in African green monkey Vero cells by plaque formation assay; format: functional; design: concentration or dose not given beside the values
# Candida albicans [8] = test: Antifungal activity against Candida albicans IMRU 3669 after 24 hrs by two-fold serial dilution method; format: functional; conditions: IMRU 3669, 24 h; in short: as §3
# Bacillus subtilis = test: Antibacterial activity against Bacillus subtilis NCTC 10400 at 5 mg after 24 hrs by agar well diffusion assay; format: functional; conditions: NCTC 10400, 24 h, read-out: DIZ; in short: as §2
# Micrococcus luteus [9] = test: Antibacterial activity against Micrococcus luteus ATCC 10240 after 24 hrs by two-fold serial dilution method; format: functional; conditions: ATCC 10240, 24 h; in short: as §3
# Bacillus pumilus [10] = test: Antibacterial activity against Bacillus pumilus after 24 hrs by two-fold serial dilution method; format: functional; in short: as §3
# Hepatovirus A = test: Antiviral activity against Hepatitis A virus infected in African green monkey Vero cells by plaque formation assay; format: functional; design: concentration or dose not given beside the values
# [11] = Cytotoxicity against human HCT116 cells assessed as decrease in cell viability after 48 hrs by SRB assay; format: functional, cell-based; conditions: hct-116; in short: as §1
# Escherichia coli = test: Antibacterial activity against Escherichia coli ATCC 10536 at 5 mg after 24 hrs by agar well diffusion assay; format: functional; conditions: ATCC 10536, 24 h, read-out: DIZ; in short: as §2
# Pseudomonas aeruginosa [12] = test: Antibacterial activity against Pseudomonas aeruginosa ATCC 25619 after 24 hrs by two-fold serial dilution method; format: functional; conditions: ATCC 25619, 24 h; in short: as §3
# Aspergillus niger = test: Antifungal activity against Aspergillus niger at 5 mg after 24 hrs by agar well diffusion assay; format: functional; conditions: read-out: DIZ; in short: as §2
# [13] = Antifungal activity against Penicillium chrysogenum at 5 mg after 24 hrs by agar well diffusion assay; format: functional; in short: as §2
# Micrococcus luteus [14] = test: Antibacterial activity against Sarcina lutea at 5 mg after 24 hrs by agar well diffusion assay; format: functional; conditions: read-out: DIZ; in short: as §2
# [15] = Cytotoxicity against human MCF7 cells assessed as decrease in cell viability after 48 hrs by SRB assay; format: functional, cell-based; design: unit not given here; in short: as §1
SMILES,IC50 [1],zone of inhibition at 5000 µg/disc (Candida albicans [2]),IC50 [3],zone of inhibition at 5000 µg/disc (Micrococcus luteus [4]),zone of inhibition at 5000 µg/disc (Pseudomonas aeruginosa [5]),MIC (Micrococcus luteus [6]),zone of inhibition at 5000 µg/disc (Bacillus pumilus [7]),Activity (Human alphaherpesvirus 1),Activity (Coxsackievirus B4),MIC (Candida albicans [8]),zone of inhibition at 5000 µg/disc (Bacillus subtilis),MIC (Micrococcus luteus [9]),MIC (Bacillus pumilus [10]),Activity (Hepatovirus A),IC50 [11],zone of inhibition at 5000 µg/disc (Escherichia coli),MIC (Pseudomonas aeruginosa [12]),zone of inhibition at 5000 µg/disc (Aspergillus niger),inhibition zone (IZ) [13],zone of inhibition at 5000 µg/disc (Micrococcus luteus [14]),also measured
CSc1ccc(N2C(=N)C(=S)N(c3cc(Cl)cc(Cl)c3)C2=O)cc1,0.029 µg,25 mm,0.049 µg,18 mm,21 mm,6.25 µg/mL,25 mm,3.4%,0%,6.25 µg/mL,24 mm,6.25 µg/mL,6.25 µg/mL,0%,0.031 µg,23 mm,0.78 µg/mL,19 mm,20 mm,26 mm,IC50 [15]: 0.018
Cc1ccc(F)cc1N1C(=N)C(=S)N(c2cc(Cl)cc(Cl)c2)C1=O,0.05 µg,18 mm,0.064 µg,20 mm,22 mm,3.12 µg/mL,21 mm,45.3%,31.1%,6.25 µg/mL,20 mm,6.25 µg/mL,6.25 µg/mL,20.6%,0.034 µg,18 mm,3.12 µg/mL,22 mm,21 mm,24 mm,IC50 [15]: 0.011
COc1ccc(N2C(=N)C(=S)N(c3cc(OC)ccc3OC)C2=O)cc1,0.032 µg,29 mm,0.051 µg,17 mm,26 mm,6.25 µg/mL,23 mm,42%,0%,6.25 µg/mL,28 mm,6.25 µg/mL,3.12 µg/mL,60.1%,0.051 µg,28 mm,0.78 µg/mL,19 mm,20 mm,27 mm,IC50 [15]: 0.031

# From ChEMBL document CHEMBL3867423, “New imidazolidineiminothione derivatives: Synthesis, spectral characterization and evaluation of antitumor, antiviral, antibacterial and antifungal activities” (Eur J Med Chem, 2016)
